# B2AR ag – agonists of human beta-2 adrenergic receptor inducing internalization | Am2.2-beta2AR cells, FAP receptor internalization, flow cytometry | hit rate 0.43% among 340,000 | P07550 | AID 504454 | response, % (concentration not given with the values);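 active means response above a set limit, near 3 SD of response in nonfluorescent compounds, cut at about 42% in these data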
# Target sequence (P07550 whole entry, looked up): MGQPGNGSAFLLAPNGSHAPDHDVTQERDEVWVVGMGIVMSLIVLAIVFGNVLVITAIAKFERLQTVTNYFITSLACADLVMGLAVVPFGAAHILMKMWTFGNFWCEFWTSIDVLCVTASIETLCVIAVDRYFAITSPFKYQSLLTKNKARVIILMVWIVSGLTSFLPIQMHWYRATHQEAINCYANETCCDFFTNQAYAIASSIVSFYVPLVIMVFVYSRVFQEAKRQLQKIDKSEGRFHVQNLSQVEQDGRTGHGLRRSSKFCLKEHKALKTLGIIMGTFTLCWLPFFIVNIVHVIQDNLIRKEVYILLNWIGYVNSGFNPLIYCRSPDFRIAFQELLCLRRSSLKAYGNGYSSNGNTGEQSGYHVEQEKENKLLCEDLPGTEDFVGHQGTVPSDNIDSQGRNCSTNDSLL
# Dynein cargo inh – dynein cargo transport inhibition. z-score, hits read low. 3617.4 mouse cells, GR-EGFP nuclear translocation imaging; test concentration mostly 20 µM; stimulated with dexamethasone, 1 µM; hits give low values. hit rate 0.47% among 220,000. AID 1381;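 active means plate z-score of nuclear minus cytoplasmic receptor signal below a set negative limit, without overly bright fluorescence or cell loss, cut at about -3.5 in these data, passing the limit was not always enough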;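 further: z-score of nuclear minus cytoplasmic ring GR-EGFP intensity difference per well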
#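 Medium: Induction medium lacking tetracycline, stripped serum | Probe or stimulus: 1.0 µM final dexamethasone stimulus | Schedule: 48 h induction, then 1 h compound, then 30 min agonist, 37 °C | Signal: Automated 10x imaging of fixed Hoechst-stained cells | Evaluation: Per-cell GR-EGFP intensity, nucleus versus surrounding cytoplasmic ring, well-averaged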
# ABHD5-PLIN5 inh – inhibitors of human ABHD5-perilipin-5 interaction; Split G. princeps luciferase complementation, luminescence, 4 h; Q00G26+Q8WTS1; inhibition, % at 4 µM; hit rate 0.78% among 360,000;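 active means inhibition above the mean inhibition across every tested compound plus 3 SD, cut at about 22% in these data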
# NOD2-RIPK2 inh – inhibitors of human NOD2-RIPK2 interaction | hit rate 0.38% among 360,000 | O43353 | inhibition, % at 4.98 µM | CHO BLA complementation NOD2-RIPK2, CCF4 ratio | AID 624267; in the data active means inhibition above about 21%
# TLR9-MyD88 inh – inhibitors of human TLR9-MyD88 binding. Q9NR96+Q99836. CHO BLA complementation TLR9-MyD88, CCF4 FRET ratio. inhibition, % at 4.98 µM. hit rate 0.21% among 340,000;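 active means inhibition above the mean over all tested compounds plus 3 SD, cut at about 21% in these data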
# TLR4 MyD88 comp – blocks binding of human TLR4 to MyD88. O00206+Q99836. HeLa CL3-4 TLR4/MyD88 BLA complementation, FRET ratio. inhibition, % at 8.4 µM. hit rate 0.18% among 200,000; in the data active means inhibition above about 25%
# ABHD5-PLIN5 conf – confirmation of human ABHD5-PLIN5 interaction inhibitors; shares compounds with ABHD5-PLIN5 inh; biochemical ABHD5-PLIN5 interaction, luminescence; inhibition, % at 4 µM; hit rate 67% among 2,200; AID 651612; in the data active means inhibition above about 23%
# HNF4 counter – HNF4 split-luciferase signal hit, counter-screen; inhibition, % at 4 µM; shares compounds with ABHD5-PLIN5 inh; hit rate 77% among 2,200; HNF4 dimerization, luminescence, biochemical; AID 651674;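 active means mean inhibition across replicate wells exceeding the computed hit threshold, cut at about 13% in these data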;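 further: light from luciferase halves that rejoin when HNF4 fusion proteins dimerize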
# Hits are given with their value; i = inactive; nt = no result shown. Only some compounds are listed: those with a hit (about 1.6% of all), similar ones and a draw of the others.
SMILES,B2AR ag,Dynein cargo inh,ABHD5-PLIN5 inh,NOD2-RIPK2 inh,TLR9-MyD88 inh,TLR4 MyD88 comp,ABHD5-PLIN5 conf,HNF4 counter
COc1cccc(CC2(CO)CCCN(Cc3ccc(-c4ccco4)cc3)C2)c1 (configuration not stated),i,i,24,i,i,i,22,32
Cc1occc1C(=O)N/N=C/C1=C(N2CCOCC2)C(=C/c2ccc(Cl)cc2Cl)/CC1,i,nt,i,i,i,nt,nt,nt
COc1cc(Br)c(CN2C(=O)NC3(CCCCCC3)C2=O)cc1OC,i,nt,i,i,i,nt,nt,nt
CN(C(=O)c1cccc(NC(=O)Cc2cccc(NC(=O)C3CCN(C(=O)C4CC4)CC3)c2)c1)C1CC1,i,nt,i,i,i,nt,nt,nt
O=C1CC(c2ccco2)Cc2nc(N3CCc4ccccc4C3)ncc21 (configuration not stated),i,i,27.5,i,i,i,i,23.2
COc1ccc(C2=NN(C(=O)COC(=O)c3ccc(S(C)(=O)=O)c([N+](=O)[O-])c3)C(c3ccco3)C2)cc1 (configuration not stated),i,nt,29,i,i,nt,51,90
CC1CCC(C(=O)NNC(=O)c2cc(-c3ccco3)[nH]n2)CC1 (configuration not stated),i,i,27,i,i,i,i,i
O=C(COc1ccccc1/C=C\c1[nH]c(=O)[nH]c(=O)c1[N+](=O)[O-])Nc1ccccc1,i,i,30.4,i,i,i,86.8,84.2
CC(Sc1nnc(C(C)Oc2ccc(F)cc2)o1)C(=O)NCc1ccc2c(c1)OCO2 (configuration not stated),nt,nt,i,i,i,nt,nt,nt
C=C1C(=O)[C@]23C[C@H]1CC[C@H]2[C@]1(C)[C@@H](OC(C)=O)CC[C@@](C)(C(=O)O)[C@H]1C[C@@H]3OC(C)=O,nt,nt,i,i,nt,nt,nt,nt
CC(=O)N(c1ccccc1C)C1CCCC1,i,i,i,i,i,i,nt,nt
O=C(/C=C\c1ccco1)c1ccc(NC(=O)c2ccco2)cc1,i,i,25.4,i,i,i,49.2,47.0
CCCC1=NN(C(=O)C(=O)Nc2ccc(Br)cc2)C(O)(C(F)(F)F)C1 (configuration not stated),i,i,23,i,i,i,37,42
COc1ccccc1Cc1c(C2CCCCC2)nc2ccc(Br)cn12,nt,nt,i,i,nt,nt,nt,nt
CC(C)C[C@@H]1CN=C(N)N1C[C@@H]1CCCN1C[C@H](C)N1C[C@@H](Cc2ccccc2)N(CCc2ccc(Cl)c(Cl)c2)C1=N,i,nt,27,i,i,nt,i,i
COc1cc(/C=N/N=C(N)N)ccc1OCc1ccc(Cl)cc1,i,i,23.6,i,i,i,i,i
O=C(NCc1ccccc1)C(c1ccncc1)n1c(=O)c(-c2ccco2)nc2ccccc21 (configuration not stated),nt,nt,36,i,nt,nt,31,14
CCOC(=O)CSc1nnc(NCC(=O)OC)c(=O)[nH]1,i,i,26,i,i,i,41,80
Cn1c(=NC(=O)CS(=O)(=O)c2ccccc2)sc2cc([N+](=O)[O-])ccc21,i,nt,i,i,i,nt,nt,nt
O=C(C[C@H]1C[C@H](C(=O)N2CCOCC2)[C@@]2(CCC3CCCC3)c3[nH]c4cc(-c5ccco5)ccc4c3CCN2C1=O)NCCc1ccccn1,i,nt,23.4,i,i,nt,i,16.7
Cc1ccc(-c2noc(COc3ccccc3C)n2)cc1,i,i,i,i,i,i,nt,nt
CCOC(=O)c1ccc(S(=O)(=O)N2CCN(Cc3cc4c(cc3O)OCO4)CC2)cc1,i,nt,i,i,i,nt,nt,nt
O=C(NCc1ccccc1)C(c1cccc2ccccc12)n1c(=O)c(-c2ccco2)nc2ccccc21 (configuration not stated),nt,nt,58,i,nt,nt,97,34
CCCS(=O)(=O)NC(=O)C1(C)CCN(C(=O)c2cc(C)oc2C)C1 (configuration not stated),nt,nt,i,i,nt,nt,nt,nt
CC(C)(C)c1cc2nc(NCCOc3ccccc3)ccn2n1,nt,nt,i,i,nt,nt,nt,nt
Cc1ccc(CNC(=O)c2ccc(NC(=O)C3=CSCCO3)cc2)cc1,i,nt,i,i,i,nt,nt,nt
O=C(NCCCCc1ccccc1)c1ccccc1,i,i,i,i,i,i,nt,nt
O=c1[nH]c(/C=C/c2ccccc2Cl)c([N+](=O)[O-])c(=O)[nH]1,i,nt,39.0,i,i,nt,71.2,61.4
COc1ccc(NC(=O)C(c2ccnc3ccccc23)n2c(=O)c(-c3ccco3)nc3ccccc32)cc1 (configuration not stated),nt,nt,36,i,nt,nt,25,i

# From PubChem
